SUMO1-SIM PPI: SUMO1-SIM interaction modulation | P63165 | SUMO1 binding to a labelled peptide, TR-FRET, 1 h | inhibition, % at 20 µM | hit rate 0.33% among 360,000; in the data active = inhibition above about 37%
Target sequence (P63165 whole entry, looked up): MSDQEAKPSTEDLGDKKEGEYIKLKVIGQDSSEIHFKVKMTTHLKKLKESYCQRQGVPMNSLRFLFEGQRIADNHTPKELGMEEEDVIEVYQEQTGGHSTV
Scp1 inh: inhibitors of human Scp-1 phosphatase | Q9GZU7 | Recombinant Scp1, phosphopeptide, malachite green phosphate absorbance | inhibition, % at 20 µM | hit rate 0.88% among 340,000;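 active = inhibition above about 50% at 20 µM, limit read from the data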;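 note: plate controls were DMSO wells with enzyme for no effect and wells lacking enzyme for full effect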
Target sequence (Q9GZU7 76-261 limits assumed): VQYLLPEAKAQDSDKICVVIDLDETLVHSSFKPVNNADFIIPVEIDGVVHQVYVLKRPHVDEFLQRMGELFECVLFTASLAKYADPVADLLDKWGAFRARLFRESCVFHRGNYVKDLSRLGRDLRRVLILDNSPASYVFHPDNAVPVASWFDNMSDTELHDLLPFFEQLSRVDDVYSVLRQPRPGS
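Material – SCP-1 phosphatase catalytic domain, residues 76-261 · Buffer or medium – Acidic Tris acetate buffer with magnesium and detergent · Also added – Phospho 17-mer peptide substrate · Compound – single 20 µM dose, 1% DMSO · Times – 45 min room-temperature reaction, 5 min colour, 30 min stabiliser · Technique – Phosphate-binding colour reagent, absorbance read at 630 nm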
LMPTP inh: LMPTP (human) inhibition; P24666; recombinant LMPTP-A, OMFP fluorogenic substrate, fluorescence intensity; hit rate 0.22% among 360,000; inhibition, % at 20 µM;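 active = compounds that cut the enzyme signal by at least half of the control window in the single-dose screen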;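 note: plate controls were DMSO wells with enzyme plus substrate for no effect and substrate without enzyme for full effect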
Target sequence (P24666 whole entry, looked up): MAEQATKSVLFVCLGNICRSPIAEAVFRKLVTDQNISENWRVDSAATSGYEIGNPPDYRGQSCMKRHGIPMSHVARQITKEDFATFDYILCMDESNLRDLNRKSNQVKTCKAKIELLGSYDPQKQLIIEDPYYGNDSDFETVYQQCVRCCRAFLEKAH
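Assay system: LMPTP-A enzyme. Input: 0.625 nM LMPTP-A final. Probe or stimulus: 400 µM OMFP. Compound dosing: single 20 µM dose. Schedule: 50 min dark incubation at room temperature. Detection: fluorescence intensity of OMFP turnover product. Read-out: percent inhibition versus substrate-only and uninhibited controls. Benchmarks: no-enzyme low control, uninhibited high control.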
DNMT1 inh: inhibitors of human DNMT1; inhibition (reported as % activation of signal), % at 10 µM; DNMT1 molecular beacon, Hinp1I cleavage, fluorescence; P26358; hit rate 0.83% among 360,000; in the data active = inhibition above about 50%
STEP inh: blocks human striatal-enriched tyrosine phosphatase | inhibition, % at 20 µM | P54829 | recombinant STEP, OMFP fluorogenic substrate, fluorescence | AID 588621 | hit rate 0.25% among 360,000;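 active = inhibition at 20 µM, scaled per plate between control wells, above about 37%, limit read from the data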;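 note: 0% = DMSO with enzyme and substrate and 100% = substrate only without enzyme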
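Also added – OMFP at 25 µM · Test system – STEP tyrosine phosphatase · Technique – FITC-channel fluorescence of OMFP product · Schedule – 20 min at room temperature, dark · Evaluation – control-normalized % inhibition with plate pattern correction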
UBC9 SUMO inh: SUMOylation inhibition. P63279. HTRF SUMOylation assay, SAE1/SAE2 + UBC9, in vitro. inhibition, % at 35 µM. hit rate 0.36% among 290,000. AID 2006; in the data active = inhibition above about 50%, passing the limit was not always enough; inconclusive = no clear call, values can overlap the other calls
Target sequence (P63279 whole entry, looked up): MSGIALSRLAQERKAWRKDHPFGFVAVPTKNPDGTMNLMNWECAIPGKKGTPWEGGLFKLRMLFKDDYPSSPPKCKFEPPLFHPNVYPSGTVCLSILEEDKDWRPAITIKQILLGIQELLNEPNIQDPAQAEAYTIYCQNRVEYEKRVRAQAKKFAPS
DNMT1 confirm: confirmation of human DNMT1 inhibitors | shares compounds with DNMT1 inh | inhibition, % at 10 µM | DNMT1 molecular beacon HinP1I cleavage, fluorescence | hit rate 8% among 2,300;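 active = average inhibition of at least 30% in the single-concentration confirmation test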
DNMT1 interf: counter-screen for DNMT1 inhibitors: spectral interference | hit rate 1% among 2,300 | shares compounds with DNMT1 inh | DNMT1 molecular beacon spectral interference counterscreen, fluorescence 485/520 | activation (fluorescence interference), % at 10 µM;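 active = activation of at least 30% at 10 µM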;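 note: DNMT1 catalytic domain with a HinP1I cleavage step and a FAM/dabcyl DNA beacon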
STEP conf: STEP (human) phosphatase inhibition, single concentration confirmation; recombinant STEP, OMFP fluorogenic substrate, fluorescence; shares compounds with STEP inh; hit rate 32% among 520; inhibition, % at 20 µM; call rule not given here;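 note: 0% = enzyme with substrate plus DMSO and 100% = substrate without enzyme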
* = called active by the depositor; ? = inconclusive; / = no result shown. Shown are actives, neighbours in structure and some others; about 1.9% of the full set was active somewhere.

SMILES	SUMO1-SIM PPI	Scp1 inh	LMPTP inh	DNMT1 inh	STEP inh	UBC9 SUMO inh	DNMT1 confirm	DNMT1 interf	STEP conf
CC1=C(O)C(=O)C(C2=C(O)C(=O)C(C)=C(O)C2=O)=C(O)C1=O	-13	-1	4	1	65*	/	/	/	21*
COc1ccc(-c2ccc(NC(=O)c3ccc(Br)o3)cc2)nn1	9	50	54*	56*	42*	/	5	4	33*
O=C(Cn1c2ccccc2c(=O)c2ccccc21)N/N=C/c1cc([N+](=O)[O-])ccc1N1CCCCCC1	-7	87*	66*	72*	89*	/	4	5	12
Cc1cccc(C)c1NC(=O)CSc1nc(C2CC2)nc2ccccc12	0	4	1	1	0	-6	/	/	/
Cn1nnc(NCc2cc(Br)ccc2OCc2ccccc2F)n1	1	-6	-1	77*	66*	-3	0	5	24
COc1ccc(C(=O)N/C(=C\c2cn(C)c3ccccc23)C(=O)NCCCn2ccnc2)cc1	-5	-9	1	-2	-2	14	/	/	/
CCOC(CNC(=O)c1ccc2c(c1)ncn2-c1ccc(F)c(F)c1)OCC	-1	-5	-2	1	2	10	/	/	/
CCC[N+]1(CC#CC(O)(c2ccccc2)C2CCCCC2)CCCCC1 (stereo not drawn)	-5	-9	-1	-2	2	0	/	/	/
COc1ccccc1-c1csc(-n2ncc(C#N)c2N)n1	95*	/	41	76*	61*	8	12	0	19
CC(=O)c1c(C)[nH]c(C(=O)OCC(=O)Nc2cccc(S(=O)(=O)N(C)C)c2)c1C	4	1	0	1	-1	6	/	/	/
Cc1c(C(=O)N2CCC(C)(C(=O)NS(=O)(=O)C3CC3)C2)oc2ccccc12 (stereo not drawn)	4	/	0	0	2	/	/	/	/
CCNC(=O)COC(=O)CCC(=O)c1cccs1	2	4	-2	9	-1	16	/	/	/
Cc1cc(C)c(C#N)c(N2CCOCC2)n1	0	-6	-1	1	2	3	/	/	/
O=C(NCc1ccccc1)c1cc(C2COCCN2C(=O)C2CC2)on1 (stereo not drawn)	-4	/	0	5	-5	/	/	/	/
O=C(O)c1ccccc1C(=O)NCC(O)c1ccccc1 (stereo not drawn)	6	-13	-1	-1	91*	15	/	/	-4
O=C(NN=Cc1ccccc1O)c1cccc([N+](=O)[O-])c1	38	97*	82*	36	59*	/	/	/	100*
NC(=S)N=Nc1c(O)[nH]c2ccc(F)cc12	-12	-3	-1	-2	2	-20	/	/	/
Cc1ccccc1NC(=O)C(=O)NCc1ccccn1	5	-6	-1	1	-4	-5	/	/	/
COc1cccc(/C=N/Nc2ncnc3c2[nH]c2ccc(C)cc23)c1OC	90*	20	26	60*	77*	2	1	-3	4
O=C(CCS(=O)(=O)c1ccc(Br)cc1)Nc1ccc(Cl)cc1F	16	-10	0	-1	-2	5	/	/	/
CCc1cccc(C)c1NC(=S)N(CCCN1CCOCC1)Cc1cccnc1	4	-5	-5	1	41*	0	/	/	5
COc1ccc(S(=O)(=O)C(C#N)c2nc3ccccc3nc2N2CCC(C)CC2)cc1 (stereo not drawn)	/	/	/	/	/	64	/	/	/
O=C(COC(=O)CCN1C(=O)/C(=C\C=C\c2ccccc2)SC1=S)Nc1ccc(Br)cc1	-3	-15	4	67*	3	32	3	5	/
O=C(CCC(=O)NCCCc1ccccc1)NCCCc1ccccc1	0	-3	-2	-1	119*	18	/	/	15
CCN(CC)CCCn1c2c(c(SCC(=O)N3CCCc4ccccc43)nc1=O)CCC2	-1	9	1	1	2	/	/	/	/
SMILES	SUMO1-SIM PPI	Scp1 inh	LMPTP inh	DNMT1 inh	STEP inh	UBC9 SUMO inh	DNMT1 confirm	DNMT1 interf	STEP conf
Cc1ccc(NC(=O)c2ccc3nc(N4CCOCC4)sc3c2)c(Cl)c1	5	-10	0	53*	84*	24	-2	-4	54*
C[C@]12c3[nH]c4ccccc4c3CCN1C(=O)C(CC(=O)NCC13CC4CC(CC(C4)C1)C3)C[C@@H]2C(=O)N1CCCCC1 (stereo partly drawn)	6	4	1	-13	2	/	/	/	/
S=c1[nH]nc(-c2cccnc2)n1/N=C/C=C/c1ccccc1	-11	9	-2	2	2	7	/	/	/
C/C(CC(C)C)=N\NS(=O)(=O)c1ccc(C)c([N+](=O)[O-])c1	-6	1	-1	86*	90*	-6	1	10	-4
COc1ccc(S(=O)(=O)N2CCCOC2CNC(=O)C(=O)NCc2ccco2)cc1C (stereo not drawn)	-4	3	-1	71*	-3	-2	2	7	/
Cc1ccc2nc(NC(=O)c3ccc(S(=O)(=O)N4CCCc5ccccc54)cc3)sc2c1	1	-6	1	95*	121*	32	3	4	-5
Cc1cc(C)n(-c2nc(Nc3ccccc3)nc(-n3nc(C)cc3C)n2)n1	3	10	1	64*	2	-26	1	0	/
CN(C(=O)C1CCN(S(=O)(=O)c2cccs2)CC1)c1ccccc1	-1	-7	-1	-1	-5	7	/	/	/
COCCCn1c(SCC(=O)N2CCOCC2)nc2ccccc2c1=O	-5	17	-1	-1	1	-6	/	/	/
CCOC(=O)c1ccccc1N/C=C1\CCCCC1=O	-13	-11	-1	3	58*	-7	/	/	1
O=C(O)Cc1ccccc1C(=O)O	4	-3	-2	12	-4	7	/	/	/
CCCOc1ccc(/C=C2/C(=O)ON=C2C)cc1OCC	19	-5	0	13	2	9	/	/	/
S=C(NCCN1CCOCC1)C(=S)NCCN1CCOCC1	-19	-2	-2	5	42*	/	/	/	13
O=C(CCCN1C(=O)/C(=C\c2ccccc2)SC1=S)Nc1cccc(C(=O)O)c1	-24	-7	1	1	-1	13	/	/	/

Compound activity (PubChem)
